IC50 and IC90 data for eight compounds are collected here from ChEMBL document CHEMBL1123836, “Synthesis and antiviral activity of 9-[4-hydroxy-3-(hydroxymethyl)but-1-yl]purines” (J Med Chem, 1987).

pIC50: −log10 of the molar value.

The test system of test [1] is Vero. The experiment in a line: Compound was tested for antiviral activity against Herpes Simplex virus Type-1(HFEM) in vero cells. The format is functional, cell-based. Conditions: Chlorocebus sabaeus. An outline of the steps: (§1)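 Plaque reduction in Vero cell monolayers infected with about 50 PFU of HSV-1 or HSV-2. A concentration range of compound was included in an agarose overlay and kept present throughout. Plaques were counted 3 days post-infection. IC50 is the concentration giving a plaque count 50% of untreated controls. Stocks were 10 mg/mL in Me2SO, diluted in test medium.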

Test [2] concerns Vero. In words: Compound was tested for antiviral activity against Herpes Simplex virus Type-2(MS) in vero cells. In kind it is functional, cell-based. Conditions: Chlorocebus sabaeus. An outline of the steps:
as §1

Test [3] has as its system MRC5. The experiment in a line: Compound was tested for antiviral activity against Herpes Simplex virus Type-1(19407) in human lung fibroblasts (MRC-5). The format is functional. In outline:
(§2)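 Virus yield reduction in MRC-5 cells infected at a multiplicity of about 1 PFU/cell. A concentration range of compound was added in culture medium after virus adsorption and kept present throughout. Supernatants were harvested 24 h post-infection and titrated on Vero cells. IC90 is the concentration reducing infectious yield by 90% versus untreated controls.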

Test [4] relates to MRC5. In words: Compound was tested for antiviral activity against Herpes Simplex virus Type-2(20605) in human lung fibroblasts (MRC-5). In kind it is functional. An outline of the steps:
as §2

Test [5] concerns MRC5. The experiment in a line: Compound was tested for antiviral activity against Herpes Simplex virus Type-2(21929) in human lung fibroblasts (MRC-5). The format is functional. An outline of the steps: as §2
For test [6], the system named is MRC5. The experiment in a line: Compound was tested for antiviral activity against Herpes Simplex virus Type-1(20132) in human lung fibroblasts (MRC-5). In kind it is functional. An outline of the steps: as §2
Test [7] has as its system MRC5. In words: Compound was tested for antiviral activity against Herpes Simplex virus Type-1(HFEM) in human lung fibroblasts (MRC-5). The format is functional. In outline: as §2
Test [8] concerns MRC5. The experiment in a line: Compound was tested for antiviral activity against Herpes Simplexin human lung fibroblasts (MRC-5)in vero cells. In kind it is functional.
For test [9], the system named is MRC5. In words: Compound was tested for antiviral activity against Herpes Simplex virus Type-1(18189) in human lung fibroblasts (MRC-5). The format is functional. In outline: as §2
In test [10] the test system is MRC5. The experiment in a line: Compound was tested for antiviral activity against Herpes Simplex virus Type-2(MS) in human lung fibroblasts (MRC-5). The format is functional. An outline of the steps: as §2
Test [11] has as its system MRC5. The experiment in a line: compound was tested for antiviral activity against Herpes Simplex virus Type-2(17409) in human lung fibroblasts (MRC-5). The format is functional. An outline of the steps:
as §2

The subject of test [12] is MRC5. The experiment in a line: compound was tested for antiviral activity against Herpes Simplex virus Type-2(21929) in human lung fibroblasts (MRC-5). The format is functional. An outline of the steps:
as §2

Test [13] relates to MRC5. The experiment in a line: compound was tested for antiviral activity against Herpes Simplex virus Type-1(20132) in human lung fibroblasts (MRC-5). In kind it is functional. In outline:
as §2

The subject of test [14] is MRC5. The experiment in a line: compound was tested for antiviral activity against Herpes Simplex virus Type-2(20605) in human lung fibroblasts (MRC-5). In kind it is functional. An outline of the steps:
as §2

In test [15] the test system is MRC5. The experiment in a line: compound was tested for antiviral activity against Herpes Simplex virus Type-2(MS) in human lung fibroblasts (MRC-5). The format is functional. In outline: as §2
In test [16] the test system is MRC5. In words: compound was tested for antiviral activity against Herpes Simplex virus Type-1(19407) in human lung fibroblasts (MRC-5). The format is functional. An outline of the steps:
as §2

Test [17] relates to MRC5. The experiment in a line: compound was tested for antiviral activity against Herpes Simplex virus Type-1(HFEM) in human lung fibroblasts (MRC-5). The format is functional. An outline of the steps: as §2
Test [18] has as its system MRC5. In words: compound was tested for antiviral activity against Herpes Simplex virus Type-1(18189) in human lung fibroblasts (MRC-5). In kind it is functional. An outline of the steps:
as §2

The term pIC50 denotes the negative decadic logarithm of the IC50, by convention in mol/L. A higher pIC50 goes with a small IC50. Regarding `CCCCCOC(=O)CC(CO)CCn1cnc2c(O)nc(N)nc21` (configuration not stated), the pIC50 in the test on Vero [1] was 5.22; in the test on Vero [2] it was 4.82.

On to `COc1nc(N)nc2c1ncn2CCC(CO)CO`, for which the results for the pIC50 in the test on Vero [1] and in the test with Vero [2] were below 3.60 and 3.63, respectively.

Consider `Nc1nc(O)c2ncn(CCC(CC(=O)O)CC(=O)O)c2n1`, for which the pIC50 in the test with Vero [1] was 5.24; in the test on Vero [2], 5.00.

For `COC(=O)CC(CO)CCn1cnc2c(O)nc(N)nc21` (configuration not stated), the pIC50 is 4.09 in the test on Vero [1] and 4.51 in the test with Vero [2].

Consider `CCCCCCCCCCCCCCCOC(=O)CC(CO)CCn1cnc2c(O)nc(N)nc21` (configuration not stated), for which the pIC50 with Vero [1] is 4.48; in the test on Vero [2] it was 3.89.

Take `CCCCCOC(=O)CC(CCn1cnc2c(O)nc(N)nc21)CC(=O)OCCCCC`: the pIC50 with Vero [1] was 5.38; in the test with Vero [2], 5.44.

The IC90 is the concentration needed for an effect of 90%. For `Nc1nc2c(ncn2COCCO)c(=O)[nH]1` [ACYCLOVIR], the IC90 stood at 1400 nM with MRC5 [3]; 300 nM in the test with MRC5 [4]; 900 nM with MRC5 [5]; 900 nM in the test with MRC5 [6]; 4800 nM in the test with MRC5 [7]; 700 nM in the test on MRC5 [8]. In addition, the IC90 with MRC5 [9] is 700 nM; in the test on MRC5 [10], 1200 nM. For the same compound, the pIC50 with Vero [1] is 5.42; with Vero [2] it was 5.60.

For the compound `Nc1nc(O)c2ncn(CCC(CO)CO)c2n1` [PENCICLOVIR], the IC90 with MRC5 [11] worked out at 900 nM; in the test with MRC5 [12], 900 nM; with MRC5 [13] it was 600 nM; with MRC5 [14], 800 nM; with MRC5 [15] it was 1100 nM; in the test on MRC5 [16] it was 600 nM. Also, the figures for the IC90 in the test with MRC5 [17] and in the test on MRC5 [18] were 1300 nM and 500 nM, respectively. The pIC50 with Vero [1] and with Vero [2] was 5.19 in each case.
